Test results taken from article PMC11256359 (Biochemistry, 2024).
Substitutions are numbered along the chain they refer to.

Experiments:
Assay type in all cases: binding
[1] = target: T1, hOTC (human ornithine transcarbamylase) (Homo sapiens, UniProt P00480, C303A); assay: microscale thermophoresis, label-free
T1 sequence (P00480 33-354 C303A): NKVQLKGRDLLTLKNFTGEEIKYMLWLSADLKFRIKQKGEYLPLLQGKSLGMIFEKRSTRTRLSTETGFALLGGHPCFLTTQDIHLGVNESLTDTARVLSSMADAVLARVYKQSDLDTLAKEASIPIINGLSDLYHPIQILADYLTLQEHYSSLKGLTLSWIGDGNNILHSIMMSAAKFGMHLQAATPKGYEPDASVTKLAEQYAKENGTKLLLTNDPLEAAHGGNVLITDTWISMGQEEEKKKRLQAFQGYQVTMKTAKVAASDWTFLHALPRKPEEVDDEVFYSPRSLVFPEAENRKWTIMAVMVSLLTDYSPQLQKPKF
In short: (§1)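 His-tagged human OTC (WT or variants) expressed in BL21(DE3) Tuner cells with pGro7 chaperones and purified by one-step nickel chromatography. Ligand: substrate CP, serially diluted. Protein was diluted to 500 nM in 50 mM HEPES, 150 mM NaCl, 0.05% Tween, 2 mM EDTA, then mixed with CP to 250 nM final. Incubated ≥5 min at room temperature. Kd was measured by label-free MST on intrinsic tryptophan fluorescence.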

[2] = target: T2, hOTC (human ornithine transcarbamylase) (Homo sapiens, UniProt P00480, D263A); assay: microscale thermophoresis, label-free
T2 sequence (P00480 33-354 D263A): T1 sequence (P00480 33-354 C303A) with D231A, A271C
In short: as §1

[3] = target: T3, hOTC (human ornithine transcarbamylase) (Homo sapiens, UniProt P00480); assay: microscale thermophoresis, label-free
T3 sequence (P00480 33-354): T1 sequence (P00480 33-354 C303A) with A271C

[4] = target: T4, hOTC (human ornithine transcarbamylase) (Homo sapiens, UniProt P00480, H107N); assay: microscale thermophoresis, label-free
T4 sequence (P00480 33-354 H107N): T1 sequence (P00480 33-354 C303A) with H75N, A271C
In short: as §1

[5] = target: T5, hOTC (human ornithine transcarbamylase) (Homo sapiens, UniProt P00480, H302L); assay: microscale thermophoresis, label-free
T5 sequence (P00480 33-354 H302L): T1 sequence (P00480 33-354 C303A) with H270L, A271C
In short: as §1

[6] = target: T6, hOTC (human ornithine transcarbamylase) (Homo sapiens, UniProt P00480, D263N); assay: microscale thermophoresis, label-free
T6 sequence (P00480 33-354 D263N): T1 sequence (P00480 33-354 C303A) with D231N, A271C
In short: as §1

[7] = target: T3, hOTC (human ornithine transcarbamylase); assay: thermal shift assay; conditions: 10 mM L-norvaline with carbamoyl phosphate present; 4 µM enzyme; storage buffer

Structure (SMILES) | Kd [1] [nM] | Kd [2] [nM] | Kd [3] [nM] | Kd [4] [nM] | Kd [5] [nM] | Kd [6] [nM] | Tm increase relative to CP alone [7] [°C]
NC(=O)OP(=O)(O)O [CP, carbamoyl phosphate] | 190 | 430 | 230 | 25000 | 110000 | 320 | 
CCC[C@H](N)C(=O)O [NVA, L-norvaline] |  |  |  |  |  |  | 2
